# Columns and labels:
# [1] = Cytotoxicity against human TZM cells expressing GFP assessed as reduction in cell viability after 72 hrs by XTT assay; format: cell-based
# How it was run: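 TZM-GFP cells were seeded at 1×10^4 per well and exposed continuously to increasing compound concentrations for 72 h. Viable cells were measured by XTT. CC50 came from a log(inhibitor) vs normalized response, variable-slope fit, averaged across independent experiments. Duplicate wells, ≥2 experiments, mean ± SD.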
# [2] = Half life in human liver microsomes at 1 uM in presence of NADPH preincubated for 15 mins followed by NADPH addition and measured up to 60 mins by LC-MS/MS analysis; format: ADME, Microsome; settings: time 15-75 min
# How it was run: (§1)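 Compound at 1 µM final was preincubated 15 min at 37 °C with human or mouse liver microsomes (0.5 mg/mL protein) and 1 mM MgCl2 in 0.1 M potassium phosphate, pH 7.4. The reaction was started with 1 mM NADPH at 37 °C and sampled at 0, 5, 15, 30 and 60 min. Samples were quenched in acetonitrile/0.1% formic acid with internal standard; t1/2 was determined by LC-MS/MS. A no-NADPH control ran in parallel. Done in duplicate.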
# [3] = Half life in mouse liver microsomes at 1 uM in presence of NADPH preincubated for 15 mins followed by NADPH addition and measured up to 60 mins by LC-MS/MS analysis; format: ADME, Microsome; settings: time 15-75 min; how it was run: as §1
# [4] = system: Human immunodeficiency virus 1; assay: Antiviral activity against HIV 1 NL4-3 infected in human TZM cells expressing GFP assessed as inhibition LTR-activated GFP expression at 20 uM preincubated for 24 hrs followed by viral infection and measured after 48 hrs relative to control; format: functional; settings: Human immunodeficiency virus 1, NL4-3, TZM, time 72 hrs
# How it was run: (§2)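 TZM-GFP cells were seeded at 1×10^4 per well. After 24 h, medium was replaced with compound at a single concentration. After a further 24 h, cells were infected with HIV-1 NL4-3 (MOI = 1) and incubated 48 h. GFP-positive cells were counted by imaging and expressed as % inhibition of LTR-driven GFP versus compound-free DMSO control. Run in duplicate, at least two independent experiments.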
# [5] = system: Human immunodeficiency virus 1; assay: Antiviral activity against HIV 1 NL4-3 infected in human TZM cells expressing GFP assessed as inhibition LTR-activated GFP expression at 2 uM preincubated for 24 hrs followed by viral infection and measured after 48 hrs relative to control; format: functional; settings: Human immunodeficiency virus 1, NL4-3, TZM, time 72 hrs; how it was run: as §2
# [6] = system: Human immunodeficiency virus 1; assay: Antiviral activity against HIV 1 NL4-3 infected in human TZM cells expressing GFP assessed as reduction in LTR-activated GFP expression preincubated for 24 hrs followed by viral infection and measured after 48 hrs; format: functional, organism-based; settings: Human immunodeficiency virus 1, NL4-3, TZM
# How it was run: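 TZM-GFP cells were seeded at 1×10^4 per well. After 24 h they were given increasing compound concentrations for 24 h, then infected with HIV-1 NL4-3 (MOI = 1) for 48 h. GFP-positive cells were counted versus DMSO control. EC50 came from a log(inhibitor) vs normalized response, variable-slope fit, calculated per independent experiment and averaged. Duplicate wells, ≥2 experiments, mean ± SD.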
Compound,half-life at 1 µM [2],half-life at 1 µM [3],EC50 [6],CC50 at 72 h [1],inhibition at 20 µM [4],inhibition at 2 µM [5]
CCN(C(=O)[C@H](Cc1ccccc1)NC(=O)Cn1cnc2c1c(=O)n(C)c(=O)n2C)c1ccccc1,–,–,–,> 50 µM,94%,0%
CN(C(=O)[C@H](Cc1ccccc1)NC(=O)Cn1cnc2c1c(=O)n(C)c(=O)n2C)c1cccc(Cl)c1,–,–,–,> 50 µM,71%,0%
CN(C(=O)[C@H](Cc1ccccc1)NC(=O)Cc1c[nH]c2ccc(O)cc12)c1cccc(Br)c1,–,–,0.38 µM,> 100 µM,–,–
COc1ccc2[nH]cc(CC(=O)N[C@@H](Cc3ccccc3)C(=O)N(C)c3ccc(C)cc3)c2c1,–,–,0.28 µM,> 50 µM,–,–
CN(C(=O)[C@H](Cc1ccccc1)NC(=O)Cn1cnc2c1c(=O)n(C)c(=O)n2C)c1cccc(F)c1,–,–,–,> 50 µM,67%,1%
CN(C(=O)[C@H](Cc1ccccc1)NC(=O)Cn1cnc2c1c(=O)n(C)c(=O)n2C)c1ccc(Cl)cc1,–,–,–,> 50 µM,96%,6%
CN(C(=O)[C@H](Cc1ccccc1)NC(=O)Cn1cnc2c1c(=O)n(C)c(=O)n2C)c1ccc(F)cc1,–,–,–,> 50 µM,85%,14%
CN(C(=O)[C@H](Cc1ccccc1)NC(=O)Cc1c[nH]c2ccc(O)cc12)c1cccc(Cl)c1,–,–,0.31 µM,> 100 µM,–,–
COc1ccc2[nH]cc(CC(=O)N[C@@H](Cc3ccccc3)C(=O)N(C)c3ccc(Cl)cc3)c2c1,1.8 min,0.6 min,0.31 µM,> 50 µM,–,–
COc1ccc2[nH]cc(CC(=O)N[C@@H](Cc3ccccc3)C(=O)N(C)c3cccc(F)c3)c2c1,–,–,0.99 µM,> 50 µM,–,–
Cc1ccc(N(C)C(=O)[C@H](Cc2ccccc2)NC(=O)Cn2cnc3c2c(=O)n(C)c(=O)n3C)cc1,–,–,–,> 50 µM,98%,18%

# Second part, led by results:
half-life at 1 µM [2],half-life at 1 µM [3],EC50 [6],Compound,CC50 at 72 h [1],inhibition at 20 µM [4],inhibition at 2 µM [5]
4.7 min,1.2 min,–,CN(C(=O)[C@H](Cc1ccccc1)NC(=O)Cn1cnc2c1c(=O)n(C)c(=O)n2C)c1ccccc1,> 50 µM,94%,10%
–,–,0.32 µM,CN(C(=O)[C@H](Cc1ccccc1)NC(=O)Cc1c[nH]c2ccc(O)cc12)c1cccc(F)c1,47 µM,–,–
1.2 min,0.5 min,0.56 µM,COc1ccc2[nH]cc(CC(=O)N[C@@H](Cc3ccccc3)C(=O)N(C)c3ccccc3)c2c1,48 µM,–,–
–,–,0.57 µM,COc1ccc2[nH]cc(CC(=O)N[C@@H](Cc3ccccc3)C(=O)N(C)c3ccc(F)cc3)c2c1,> 50 µM,–,–
–,–,0.48 µM,CN(C(=O)[C@H](Cc1ccccc1)NC(=O)Cc1c[nH]c2ccc(O)cc12)c1cccc(C(F)(F)F)c1,65 µM,–,–
–,–,0.46 µM,CN(C(=O)[C@H](Cc1ccccc1)NC(=O)Cc1c[nH]c2ccc(O)cc12)c1ccc(F)cc1,> 50 µM,–,–

# — ChEMBL document CHEMBL4706536, “Novel HIV-1 capsid-targeting small molecules of the PF74 binding site” (Eur J Med Chem, 2020)
